Reference: ChEMBL document CHEMBL4196023, “Cyclic peptide inhibitors of lysine-specific demethylase 1 with improved potency identified by alanine scanning mutagenesis” (Eur J Med Chem, 2018)
Active and inactive are the calls of the source. The rule behind the calls is not given here. Positions of bridges follow the written chain, without caps; N, C: chain ends. Residues, ends and D or L forms follow the SMILES beside them. *: point of attachment. Decanoyl = CCCCCCCCCC(=O)*

What was measured:
[1] = tested on: Calu-6; assay: Inhibition of cell proliferation in human Calu6 cells at 50 uM after 72 hrs by MTS assay relative to control; type: functional; conditions: Calu-6, 72 h
[2] = biological target: Lysine-specific histone demethylase 1A (Homo sapiens) (UniProt O60341); assay: Inhibition of LSD1 in human K562 cells assessed as increase in H3K4me2 expression at 10 uM after 48 hrs by Western lot analysis relative to control; type: cell-based
[3] = tested on: MCF7; assay: Antiproliferative activity against human MCF7 cells after 72 hrs by MTS assay; type: functional, cell-based; conditions: MCF7, 72 h
[4] = tested on: Calu-6; assay: Antiproliferative activity against human Calu6 cells after 72 hrs by MTS assay; type: functional, cell-based; conditions: Calu-6, 72 h
[5] = tested on: K562; assay: Antiproliferative activity against human K562 cells assessed as cell death at 50 uM after 72 hrs by MTS assay relative to control; type: functional
[6] = tested on: K562; assay: Antiproliferative activity against human K562 cells after 72 hrs by MTS assay; type: functional, cell-based; conditions: K562, 72 h
[7] = biological target: Lysine-specific histone demethylase 1A (Homo sapiens) (UniProt O60341); assay: Inhibition of LSD1 in human NCI-H526 cells assessed as increase in H3K4me2 marks at promoter of IGFBP2 at 100 uM after 48 hrs by ChIP-qPCr method; type: cell-based
In short: (§1)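 NCI-H526 small cell lung carcinoma cells treated 48 h at 100 µM alongside an untreated control. Cells formaldehyde cross-linked, nuclei sonicated and chromatin enzymatically digested. IP with H3K4me2 antibody (normal rabbit IgG as negative control) on protein G magnetic beads. Purified DNA quantified by TaqMan qPCR at promoter regions; fold change by comparative CT (Livak). SD from three qPCR wells.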

[8] = biological target: Lysine-specific histone demethylase 1A (Homo sapiens) (UniProt O60341); assay: Inhibition of LSD1 in human NCI-H526 cells assessed as increase in H3K4me2 marks at promoter of FEZ1 at 100 uM after 48 hrs by ChIP-qPCr method; type: cell-based; in short: as §1
[9] = biological target: Lysine-specific histone demethylase 1A (Homo sapiens) (UniProt O60341); assay: Inhibition of LSD1 in human Calu6 cells assessed as increase in H3K4me2 expression at 10 uM after 48 hrs by Western lot analysis relative to control; type: cell-based
[10] = biological target: Lysine-specific histone demethylase 1A (Homo sapiens) (UniProt O60341); assay: Inhibition of LSD1 in human K562 cells assessed as increase in H3K4me2 expression after 48 hrs by Western lot analysis

Row | fold change (FC) [2] | IC50 [3] | IC50 [4] | inhibition [7] | inhibition [8] | Activity [9] | inhibition [10] | Structure (SMILES) | inhibition at 50 µM [1] | Activity [5] | IC50 [6]
1 | 17.6 | 36.1 µM | 92.4 µM | Active | Active | inactive | – | CCCCCCCCCC(=O)NCCCC[C@H](NC(=O)[C@H](C)NC(=O)[C@H](CC(C)C)NC(=O)[C@H](CCC(N)=O)NC(=O)[C@H](CCCCN)NC(=O)[C@H](CCCNC(=N)N)NC(=O)[C@@H]1CCCN1C(=O)[C@H](C)NC(=O)[C@H](CCCCN)NC(=O)CNC(=O)CNC(=O)[C@@H](NC(=O)[C@@H]1CCC(=O)NCCCC[C@H](NC(=O)[C@H](CCSC)NC(=O)[C@@H](NC(=O)[C@H](CCCNC(=N)N)NC(=O)[C@H](C)N)[C@@H](C)O)C(=O)N[C@@H]([C@@H](C)O)C(=O)N[C@@H](C)C(=O)N[C@@H](CCCNC(=N)N)C(=O)N[C@@H](CCCCN)C(=O)N1)[C@@H](C)O)C(N)=O | – | – | –
2 | 2 to 17 | 28.1 µM | 40.2 µM | Active | Active | – | Dose-dependent effect | CCCCCCCCCC(=O)NCCCC[C@H](NC(=O)[C@H](C)NC(=O)[C@H](CC(C)C)NC(=O)[C@H](CCC(N)=O)NC(=O)[C@H](CCCCN)NC(=O)[C@H](CCCNC(=N)N)NC(=O)[C@@H]1CCCN1C(=O)[C@H](C)NC(=O)[C@H](CCCCN)NC(=O)CNC(=O)CNC(=O)[C@@H](NC(=O)[C@@H]1CCC(=O)NCCCC[C@H](NC(=O)[C@H](CCSC)NC(=O)[C@H](C)NC(=O)[C@H](CCCNC(=N)N)NC(=O)[C@H](C)N)C(=O)N[C@@H]([C@@H](C)O)C(=O)N[C@@H](C)C(=O)N[C@@H](CCCNC(=N)N)C(=O)N[C@@H](CCCCN)C(=O)N1)[C@@H](C)O)C(N)=O (H-ARAMKTARKETGGKAPRKQLAK(Decanoyl)-NH2; lactam 5-10) | – | – | 95.1 µM

Row | Structure (SMILES) | fold change (FC) [2] | IC50 [3] | IC50 [4] | inhibition [7] | inhibition [8] | Activity [9] | inhibition [10] | inhibition at 50 µM [1] | Activity [5] | IC50 [6]
3 | N=C(NCCCNCCCCCCCNCCCNC(=N)NC(=N)NCCC(c1ccccc1)c1ccccc1)NC(=N)NCCC(c1ccccc1)c1ccccc1 | 2 to 17 | 2.5 to 5.1 µM | 1.6 to 6.3 µM | – | – | – | – | 83% | 88% | 4.3 µM
